# Laboratory results: ChEMBL document CHEMBL4177657, “Structure-activity relationships of 2-substituted phenyl-N-phenyl-2-oxoacetohydrazonoyl cyanides as novel antagonists of exchange proteins directly activated by cAMP (EPACs)” (Bioorg Med Chem Lett, 2017)
# pIC50: −log10 of the molar value.
# Tests used:
# [1] = molecular target: Rap guanine nucleotide exchange factor 4 (Homo sapiens, UniProt Q8WZA2); assay: Antagonist activity at recombinant full length EPAC2 (unknown origin) assessed as inhibition of cAMP-mediated Rap1b-BODIPY GDP nucleotide exchange activity
# Outline: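 Guanine nucleotide exchange on Rap1b loaded with bGDP, catalysed by EPAC2 in the presence of 20 μM cAMP and run across a compound dose range. Relative GEF activity is expressed as the normalized reaction rate constant.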
# [2] = molecular target: T1, Rap guanine nucleotide exchange factor 3 (Homo sapiens) (UniProt O95398); assay: (§1) Antagonist activity at recombinant full length EPAC1 (unknown origin) assessed as inhibition of cAMP-mediated Rap1b-BODIPY GDP nucleotide exchange activity
# T1 sequence (whole entry): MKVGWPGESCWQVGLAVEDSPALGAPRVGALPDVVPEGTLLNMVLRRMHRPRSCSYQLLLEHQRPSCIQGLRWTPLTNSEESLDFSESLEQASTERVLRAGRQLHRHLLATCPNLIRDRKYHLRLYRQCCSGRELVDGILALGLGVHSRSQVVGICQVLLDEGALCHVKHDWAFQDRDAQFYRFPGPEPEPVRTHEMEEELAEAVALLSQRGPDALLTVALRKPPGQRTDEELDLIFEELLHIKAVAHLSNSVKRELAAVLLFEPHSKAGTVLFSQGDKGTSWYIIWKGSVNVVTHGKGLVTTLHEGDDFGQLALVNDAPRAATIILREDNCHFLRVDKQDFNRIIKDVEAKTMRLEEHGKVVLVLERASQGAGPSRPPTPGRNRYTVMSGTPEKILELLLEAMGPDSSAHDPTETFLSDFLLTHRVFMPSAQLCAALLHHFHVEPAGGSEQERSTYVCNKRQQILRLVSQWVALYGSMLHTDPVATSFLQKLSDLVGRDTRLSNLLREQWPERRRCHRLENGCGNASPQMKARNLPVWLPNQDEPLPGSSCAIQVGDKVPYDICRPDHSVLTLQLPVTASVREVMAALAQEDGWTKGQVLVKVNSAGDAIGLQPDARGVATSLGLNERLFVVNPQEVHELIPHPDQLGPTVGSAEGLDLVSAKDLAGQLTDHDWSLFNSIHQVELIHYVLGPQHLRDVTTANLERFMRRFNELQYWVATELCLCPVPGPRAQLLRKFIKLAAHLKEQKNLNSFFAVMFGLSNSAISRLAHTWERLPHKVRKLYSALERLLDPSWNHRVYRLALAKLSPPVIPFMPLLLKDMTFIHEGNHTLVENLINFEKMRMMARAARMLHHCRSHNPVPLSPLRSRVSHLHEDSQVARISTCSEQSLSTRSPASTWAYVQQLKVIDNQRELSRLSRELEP
# Outline: (§2)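 Guanine nucleotide exchange on Rap1b loaded with BODIPY-GDP (Rap1b-bGDP), catalysed by EPAC1 in the presence of 20 μM cAMP. Inhibitor is tested over a dose range. GEF activity is expressed as a normalized reaction rate constant, and IC50 is taken from the dose-response curves. Values are mean ± SE, n = 3.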
# [3] = molecular target: T2, Rap guanine nucleotide exchange factor 3 (Homo sapiens, UniProt O95398); assay: as §1; outline: as §2
# T2 sequence (O95398 whole entry): T1 sequence (whole entry)
smiles,measurement,setting,value
CC(C)(C)c1cc(C(=O)/C(C#N)=N/Nc2cccc(Cl)c2)no1,pIC50,[1],5.05 to 5.36
same,inhibition,[1],Dose-dependent effect
same,inhibition,[2],Dose-dependent effect
same,pIC50,[3],4.97 to 5.04
C[C@@H]1CCc2c(cc(Br)c(F)c2Br)N1C=O,pIC50,[1],4.77
same,pIC50,[3],5.26
